Bioassay records: PubChem, The Scripps Research Institute Molecular Screening Center
Only some compounds are listed: those with a hit (about 4.6% of all), similar ones and a draw of the others.
CHO parental Ca: counter-screen: ATP calcium response change in parental CHO cells; AID 463079; actives 0.63% (n = 330,000); parental CHO-K1, ATP-induced calcium, Fluo-8 fluorescence; inhibition, % at 5.6 µM;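 active = inhibition above that plate's mean sample inhibition plus 3 SD, cut at about 26% in these data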
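Test system: untransfected parental CHO cell line; also added: ATP stimulus; dosing: 5.6 µM, single dose; signal: calcium-sensitive Fluo-8 fluorescence; measure: percent inhibition of ATP-evoked calcium rise, normalized to controls; benchmarks: low control ATP plus DMSO, high control DMSO only; replication: one well per compound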
TAAR1 antag: human TAAR1 antagonism; CHO RD-HGA16 TAAR1, Fluo-8 calcium fluorescence, antagonist; Q96RJ0; AID 624466; inhibition, % at 3 µM; actives 1.5% (n = 360,000);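 active = inhibition above a per-plate cutoff, the mean inhibition of test compounds on that plate plus 3 SD, cut at about 49% in these data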
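Material: RD-HGA16 CHO cells with stable hTAAR1 and Gα16; Dosing: single nominal final test compound concentration of 3 µM; Schedule: seeding 17-24 h prior, 75-min 37 °C, 30-min RT dye loading; Detection: kinetic Fluo-8 calcium fluorescence measurement; Measure: % inhibition from peak post-agonist over basal fluorescence ratio; Benchmarks: vehicle and agonist controls.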
GPR7 antagonist: blocks human GPR7 receptor signaling. P48145. GPR7-expressing cells, fluorescence antagonist assay. inhibition, % at 4.4 µM. actives 1.1% (n = 290,000). AID 1861; in the data active = inhibition above about 16%, passing the limit was not always enough;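 note: cells stimulated with the agonist NPW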
TAAR1 agonist: agonists of human TAAR1 | Q96RJ0 | CHO RD-HGA16 TAAR1, Fluo-8 calcium fluorescence; vehicle wells 0%, saturating PEA agonist 100% | activation, % at 3 µM | actives 0.99% (n = 360,000) | AID 624467;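 active = activation above the mean activation of all test compounds in the run plus 3 SD, cut at about 38% in these data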
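Test system: RD-HGA16 (CHO) cells co-expressing Gα16 and hTAAR1 | Doses: Single dose, 3 µM | Schedule: 17-24 h seeding, 75 min 37 °C dye, 30 min RT | Evaluation: % activation from peak over basal fluorescence ratio, DMSO-to-PEA scaled | Technique: Kinetic Fluo-8 calcium fluorescence | Benchmarks: Low control DMSO, high control PEA (EC100)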
OX1R antag-1: blocks the human orexin 1 receptor. O43613. OX1R-expressing cells, FRET antagonist read-out. actives 1.8% (n = 330,000). AID 485270. inhibition, % at 6.6 µM; in the data active = inhibition mostly above about 38%, no sharp cut-off; inactive = mostly below about 40%
Target sequence (O43613 whole entry, looked up): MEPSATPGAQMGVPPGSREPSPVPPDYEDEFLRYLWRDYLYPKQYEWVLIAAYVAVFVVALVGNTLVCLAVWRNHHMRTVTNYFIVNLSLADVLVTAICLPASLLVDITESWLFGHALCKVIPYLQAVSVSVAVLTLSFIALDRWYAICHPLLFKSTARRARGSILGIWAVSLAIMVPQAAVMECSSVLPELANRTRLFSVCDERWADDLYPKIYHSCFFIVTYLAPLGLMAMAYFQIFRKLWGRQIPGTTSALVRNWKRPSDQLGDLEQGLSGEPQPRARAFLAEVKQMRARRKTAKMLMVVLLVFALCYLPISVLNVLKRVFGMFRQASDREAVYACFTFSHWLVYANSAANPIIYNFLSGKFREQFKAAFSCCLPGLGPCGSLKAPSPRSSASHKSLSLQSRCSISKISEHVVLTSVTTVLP
OX1R antag-2: antagonists of human orexin 1 receptor; inhibition, % at 5 µM; actives 0.43% (n = 330,000); CHO/OX1R cells, Fluo-8 calcium fluorescence, orexin A; O43613; AID 434989;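 active = inhibition above its plate's threshold, mean inhibition of all tested compounds on the plate plus 3 SD, cut at about 37% in these data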
TAAR1 nonsel count: nonselective antagonist in TAAR1 antagonist counter-screen | shares compounds with TAAR1 antag | counterscreen cell line, calcium fluorescence, antagonist mode | inhibition, % at 3 µM | actives 77% (n = 2,400) | AID 651780; in the data active = inhibition above about 22%;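 note: CHO-Ga16 host cells stimulated with ATP at an EC80 level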
TAAR1 antag conf: human TAAR1 antagonism, confirmed | TAAR1-expressing cells, fluorescence antagonist read-out | AID 651785 | shares compounds with TAAR1 antag | actives 40% (n = 2,400) | inhibition, % at 3 µM; in the data active = inhibition above about 49%;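 note: CHO-Ga16 host cells challenged with agonist PEA near its EC80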
Ga16 nonsel ag: nonselective Ga16 agonist in TAAR1 antagonist counter-screen; shares compounds with TAAR1 antag; activation, % at 3 µM; actives 18% (n = 2,400); Ga16-expressing cells, calcium fluorescence, agonist counterscreen; in the data active = activation above about 12%
TAAR1 ag counter: TAAR1 agonism, antagonist counter-screen; shares compounds with TAAR1 antag; hTAAR1 cell line, fluorescence activation, agonist mode; activation, % at 3 µM; actives 2% (n = 2,400); AID 651955; in the data active = activation above about 37%;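 note: CHO cells stably expressing TAAR1 with calcium dye readout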
Numbers stand for hits; 0 = inactive; - = no result shown; ! = a repeat was not active.

SMILES | CHO parental Ca | TAAR1 antag | GPR7 antagonist | TAAR1 agonist | OX1R antag-1 | OX1R antag-2 | TAAR1 nonsel count | TAAR1 antag conf | Ga16 nonsel ag | TAAR1 ag counter
C[C@]12CC[C@H]3C(=CCc4cc(O)ccc43)[C@@H]1CCC2=O | 0 | 83 | 0 | 0 | 0 | 0 | 35 | 59 | 12 | 0
COC(=O)c1ccc(-c2cccc(CN3CCN(c4ncc(Cc5ccccc5)cn4)CC3)c2)cc1 | - | 0 | - | 0 | - | - | - | - | - | -
COc1cc(OC)cc(C(=O)Nc2cccc(-c3ccc(N4CCOCC4)nn3)c2)c1 | 0 | 55 | - | 0 | 0 | 0 | 35 | 0 | 0 | 0
CCNC(=O)C1(C)CCCN(Cc2ccc(-c3ccccc3)o2)C1 (centres undefined) | - | 0 | - | 0 | - | - | - | - | - | -
CCC(C)Sc1ccc(-c2nc3ccc(C)cn3c2NCc2ccccc2)cc1 (centres undefined) | 0 | 72 | - | 0 | 0 | 0 | 39 | 57 | 0 | 0
COc1ccc(/C=N/NC(=O)c2ccc(COc3cccc4cccnc34)cc2)cc1OC | 0 | 54 | 0 | 0 | 0 | 0 | 27 | 0 | 0 | 0
COc1n[nH]c(C(=O)Nc2cc(Cl)ccc2Cl)c1[N+](=O)[O-] | 0 | 0 | 0 | 0 | 0 | 0 | - | - | - | -
O=C(NCc1ccc2c(c1)OCO2)C(=O)NCC1OCCN1S(=O)(=O)c1ccc(Cl)cc1 (centres undefined) | 0 | 0 | 0 | 0 | 0 | 0 | - | - | - | -
CSc1ccc(C(=O)NCC2CCN(C(=O)C(=O)c3cc4ccccc4o3)CC2)cc1 | - | 0 | - | 0 | - | - | - | - | - | -
CSc1nc2nccc(-c3ccc(Oc4ccccc4)cc3)n2n1 | 0 | 56 | 0 | 0 | 0 | 0 | 0 | 0 | 0 | 0
CCCCNc1c(-c2ccc(-c3cccc(Cl)c3)cc2)nc2ccccn12 | 0 | 65! | - | 0 | 0 | 0 | 31 | 0 | 19 | 0
CC1=C(C(=O)N(C(C)C)C(C)C)CC(CC(=O)NC2CCCCC2)C(=O)N1Cc1ccc(C(C)(C)C)cc1 (centres undefined) | - | 0 | - | 0 | - | - | - | - | - | -
O=C(CSC1=NS(=O)(=O)c2ccccc2N1)Nc1nccs1 | 0 | 0 | - | 0 | 0 | 0 | - | - | - | -
COc1ccc(C2=NOC(Cn3nc(C(=O)NCc4cccs4)cc3-c3ccccc3)C2)cc1 (centres undefined) | 0 | 77.2 | - | 0 | 0 | 0 | 39.8 | 50.5 | 0 | 0
COc1ccc2c(C(=O)NCc3ccc4c(c3)OCO4)c(-c3ccc(S(C)(=O)=O)cc3)sc2c1 | 0 | 64 | - | 0 | 0 | 0 | 36 | 55 | 0 | 0
CC(C)(C)C(=O)/C(C#N)=C/c1cccs1 | 0 | 0 | 0 | 0 | 0 | 0 | - | - | - | -
CCc1ccc(NC(=O)C2=CC(c3ccc(OC)c(OC)c3)=NS(=O)(=O)N2C)cc1 | 0 | 68 | 0 | 0 | 0 | 0 | 33 | 0 | 0 | 0
Oc1ccccc1N1CCN(C(=S)Nc2ccc(SC(F)F)cc2)CC1 | 0 | 83 | 0 | 0 | 0 | 0 | 42 | 55 | 14 | 0
O=C(COC(=O)/C=C/c1cn(-c2ccccc2)nc1-c1ccc2c(c1)OCCO2)NC1CCS(=O)(=O)C1 (centres undefined) | 0 | 86.6 | 0 | 0 | 0 | 0 | 39.9 | 54.9 | 0 | 0
COc1ccccc1N(C)S(=O)(=O)c1ccc(C(=O)N(C)Cc2ccc(Cl)s2)cc1 | 0 | 51 | - | 0 | 0 | 0 | 27 | 0 | 0 | 0
Nc1c(S(=O)(=O)c2cccs2)c2nc3ccccc3nc2n1/N=C/c1cccc(O)c1 | 0 | 52.2 | 0 | 0 | 0 | 0 | 33.0 | 52.1 | 0 | 0
O=C(CN1CCN(c2ccccn2)CC1)Nc1ccccc1C(=O)Nc1ccccc1 | 0 | 65 | - | 0 | 0 | 0 | 27 | 0 | 0 | 0
